According to ChEMBL document CHEMBL1909510, “Synthesis and evaluation of cytotoxic effects of hanultarin and its derivatives” (Bioorg Med Chem Lett, 2011):
The source made the active and inactive calls. The rule behind the calls is not given here.

Legend:
Format in all cases: functional, cell-based
[1] = tested on: B16-F10; test: Cytotoxicity against mouse B16F10 cells after 48 hrs by sulforhodamine B assay; conditions: B16-F10, 48 h
Procedure, shortened: (§1)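 SRB assay, done in triplicate on each cell line across 1.56–50 µg/mL; IC50 determined per cell line. Lines are A549 (human lung cancer), B16F10 (mouse melanoma), HCT-15 (human colon), SKOV3 (human ovary) and SKMel2 (human skin).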

[2] = tested on: SK-OV-3; test: Cytotoxicity against human SKOV3 cells after 48 hrs by sulforhodamine B assay; conditions: SK-OV-3, 48 h; procedure, shortened: as §1
[3] = tested on: HCT-15; test: Cytotoxicity against human HCT15 cells after 48 hrs by sulforhodamine B assay; conditions: HCT-15, 48 h; procedure, shortened: as §1
[4] = tested on: SK-MEL-2; test: Cytotoxicity against human SK-MEL-2 cells after 48 hrs by sulforhodamine B assay; conditions: SK-MEL-2, 48 h; procedure, shortened: as §1
[5] = tested on: A549; test: Cytotoxicity against human A549 cells after 48 hrs by sulforhodamine B assay; conditions: A549, 48 h; procedure, shortened: as §1
[6] = tested on: A549; test: Induction of actin disruption in human A549 cells at IC50 after 48 hrs by immunocytochemical analysis
[7] = tested on: A549; test: Induction of nucleus disruption in human A549 cells at IC50 after 48 hrs by immunocytochemical analysis
[8] = tested on: A549; test: Induction of microtubule disruption in human A549 cells at IC50 after 48 hrs by immunocytochemical analysis

Structure (SMILES)	IC50 [1]	IC50 [2]	IC50 [3]	IC50 [4]	IC50 [5]	Activity [6]	Activity [7]	Activity [8]
COc1cc(CC(=O)OC[C@H](Cc2ccc(O)c(OC)c2)[C@H](CO)Cc2ccc(O)c(OC)c2)ccc1O (racemic)	71.8 µM	> 76 µM	52.2 µM	> 76 µM	65.3 µM	–	–	–
COc1cc(CC(=O)OC[C@H](Cc2ccc(O)c(OC)c2)[C@H](COC(=O)Cc2ccc(O)c(OC)c2)Cc2ccc(O)c(OC)c2)ccc1O (racemic)	13.3 µM	30.8 µM	15.9 µM	14.2 µM	17.5 µM	Active	inactive	Active
COc1cc(CCC(=O)OC[C@H](Cc2ccc(O)c(OC)c2)[C@H](CO)Cc2ccc(O)c(OC)c2)ccc1O (racemic)	68.4 µM	> 74 µM	49.6 µM	64 µM	65.7 µM	–	–	–
COc1cc(CCC(=O)OC[C@H](Cc2ccc(O)c(OC)c2)[C@H](COC(=O)CCc2ccc(O)c(OC)c2)Cc2ccc(O)c(OC)c2)ccc1O (racemic)	12.8 µM	35.9 µM	10 µM	10.3 µM	12.1 µM	Active	inactive	Active
COc1cc(/C=C/C(=O)OC[C@H](Cc2ccc(O)c(OC)c2)[C@H](COC(=O)/C=C/c2ccc(O)c(OC)c2)Cc2ccc(O)c(OC)c2)ccc1O (racemic)	9.8 µM	21.7 µM	8.3 µM	8.3 µM	7.1 µM	Active	inactive	Active
COc1cc(C[C@@H](CO)[C@H](CO)Cc2ccc(O)c(OC)c2)ccc1O (racemic) [(+)-SECOISOLARICIRESINOL]	> 110 µM	> 110 µM	> 110 µM	> 110 µM	> 110 µM	–	–	–
COc1cc(/C=C/C(=O)OC[C@H](Cc2ccc(O)c(OC)c2)[C@H](CO)Cc2ccc(O)c(OC)c2)ccc1O (racemic) [HANULTARIN]	21.4 µM	63.9 µM	29.3 µM	17.3 µM	29.5 µM	Active	inactive	Active
